The values below come from ChEMBL document CHEMBL4613302, “Synthesis and Antiproliferative Activity of Nitric Oxide-Donor Largazole Prodrugs” (ACS Med Chem Lett, 2020).

In data set [1] the test system is U2OS. The data set can be described thus: Antiproliferative activity against human U2OS cells assessed as reduction in cell viability incubated for 24 hrs by MTT assay. The class given is functional, cell-based. Put shortly:
(§1)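 Growth inhibition was read at 24, 48 and 72 h in U-2OS, Caco-2 and IMR-32 cells. EC50 values are the mean of n = 3 independent experiments ± SEM.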
(In general: Tetrazolium dyes change colour on reduction, which living cells bring about.)

The subject of data set [2] is IMR-32. The data set can be described thus: Antiproliferative activity against human IMR32 cells assessed as reduction in cell viability incubated for 24 hrs by MTT assay. Type of data set: functional, cell-based. The note with it: IMR-32, 24 h. Put shortly: as §1
Data set [3] in a line: Stability of compound in human plasma assessed as compound hydrolysis at 500 ug/ml measured upto 24 hrs by HPLC-UV/MS analysis. Type of data set: ADME, cell-free.
In data set [4] the test system is IMR-32. Briefly: Antiproliferative activity against human IMR32 cells assessed as reduction in cell viability incubated for 48 hrs by MTT assay. Type of data set: functional, cell-based. As to conditions: IMR-32, 48 h. In outline:
as §1

Data set [5] can be described thus: Induction of NO production in PBS buffer at 0.1 mM measured for 1 to 24 hrs by Griess method. The class given is functional. Put shortly:
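Compound at 0.1 mM in 50 mM phosphate buffer, pH 7.4, incubated at 37 °C without l-cysteine. Released NO was measured as nitrite by the Griess method and given as % of the initial compound concentration at 1, 5 and 24 h. Values are the average of three independent experiments.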
For orientation: Griess reagent forms a coloured azo dye with nitrite.

Data set [6] relates to IMR-32. Briefly: Antiproliferative activity against human IMR32 cells assessed as reduction in cell viability incubated for 72 hrs by MTT assay. Type of data set: functional, cell-based. The note with it: IMR-32, 72 h. In outline: as §1
A short description of data set [7]: Chemical stability of compound in DMSO assessed as compound hydrolysis at 500 ug/ml measured upto 24 hrs by HPLC-UV/MS analysis. The class given is physicochemical.
In data set [8] the test system is U2OS. Briefly: Antiproliferative activity against human U2OS cells assessed as reduction in cell viability incubated for 72 hrs by MTT assay. Type of data set: functional, cell-based. In outline:
as §1

Data set [9] has as its system Caco-2. The data set can be described thus: Antiproliferative activity against human Caco2 cells assessed as reduction in cell viability incubated for 48 hrs by MTT assay. The note with it: Caco-2, 48 h. Type of data set: functional, cell-based. Put shortly:
as §1

Data set [10] concerns Caco-2. The data set can be described thus: Antiproliferative activity against human Caco2 cells assessed as reduction in cell viability incubated for 72 hrs by MTT assay. Type of data set: functional, cell-based. The note with it: Caco-2, 72 h. In outline: as §1
A short description of data set [11]: Chemical stability of compound in HEPES assessed as compound hydrolysis at 500 ug/ml measured upto 24 hrs by HPLC-UV/MS analysis. Type of data set: physicochemical.
Data set [12] relates to Caco-2. Briefly: Antiproliferative activity against human Caco2 cells assessed as reduction in cell viability incubated for 24 hrs by MTT assay. The class given is functional, cell-based. As to conditions: Caco-2, 24 h. Put shortly: as §1
Data set [13] in a line: Induction of NO production in PBS buffer at 0.1 mM in presence of L-cysteine measured for 1 to 24 hrs by Griess method. The class given is functional. In outline: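 Griess assay for NO release: each compound at 0.1 mM in 50 mM phosphate buffer, pH 7.4, at 37 °C, with l-cysteine at 0.5 mM and at 5 mM. Nitrite yield is given as % of the initial compound concentration at 1 h, 5 h and 24 h. Values are the average of three independent experiments.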

The subject of data set [14] is U2OS. The data set can be described thus: Antiproliferative activity against human U2OS cells assessed as reduction in cell viability incubated for 48 hrs by MTT assay. The class given is functional, cell-based. In outline: as §1

Active and inactive are the calls of the source. No cut-off for these calls is given here.

With `CC(C)[C@@H]1NC(=O)[C@]2(C)CSC(=N2)c2csc(n2)CNC(=O)C[C@@H](/C=C/CCSC(=O)CCC(CO[N+](=O)[O-])O[N+](=O)[O-])OC1=O` (some centres not stated), the EC50 – broadly, the midpoint of the concentration-response curve – with U2OS [1] is 468 nM; in the data set on IMR-32 [2] it was 29.5 nM; with IMR-32 [4] it was 61.7 nM; with IMR-32 [6], 50.1 nM; with U2OS [8], 1000 nM; with Caco-2 [9], 5.62 nM. Moreover, the results for the EC50 with Caco-2 [10], in the data set on Caco-2 [12] and with U2OS [14] were 4.47 nM, 9.12 µM and 741 nM, respectively. Further, the Stability result in data set [3], in data set [7] and in [11] was “Stable” in each case. Besides, the outcome in [5] and in data set [13] was Active.
For the compound `CCCCCCCC(=O)SCC/C=C/[C@@H]1CC(=O)NCc2nc(cs2)C2=N[C@@](C)(CS2)C(=O)N[C@@H](C(C)C)C(=O)O1` [LARGAZOLE], the EC50 in the data set on U2OS [1] was 20400 nM; in the data set with IMR-32 [2] it was 34.7 nM; in the data set with IMR-32 [4] it was 30.2 nM; in the data set on IMR-32 [6], 12.3 nM; with U2OS [8], 331 nM; with Caco-2 [9], 759 nM. The EC50 was 14.5 nM in the data set with Caco-2 [10], over 10000 µM in the data set on Caco-2 [12] and 372 nM with U2OS [14].
In the case of `CC(C)[C@@H]1NC(=O)[C@]2(C)CSC(=N2)c2csc(n2)CNC(=O)C[C@@H](/C=C/CCSC(=O)CCCCO[N+](=O)[O-])OC1=O`, the EC50 in the data set on U2OS [1] was 1950 nM; in the data set on IMR-32 [2], 15.1 nM; in the data set on IMR-32 [4] it was 19.5 nM; in the data set with IMR-32 [6], 12 nM; in the data set with U2OS [8] it was 170 nM; in the data set with Caco-2 [9] it was 38 nM. Further, the 50% effective concentration (EC50) in the data set with Caco-2 [10] was 8.13 nM; with Caco-2 [12] it was 11.2 µM; in the data set on U2OS [14] it was 309 nM. Moreover, the Stability result in data set [3], in data set [7] and in [11] was “Stable” each time. The outcome in data set [5] and in data set [13] was Active.
